Results published in ChEMBL document CHEMBL4814004, “Design and synthesis of quinoline-pyrimidine inspired hybrids as potential plasmodial inhibitors” (Eur J Med Chem, 2021).

Key:
[1] = tested on: Plasmodium falciparum; assay: Antiplasmodial activity against chloroquine-sensitive Plasmodium falciparum NF54 infected in erythrocytes assessed as reduction in parasite growth incubated for 48 hrs by lactate dehydrogenase assay; assay type: functional, organism-based; details: NF54, Erythrocyte
How it was run: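 P. falciparum NF54 cultured in supplemented RPMI-1640 at 37 °C under 5% CO₂/3% O₂/92% N₂. Rings synchronised with 5% D-sorbitol and set to 2% parasitaemia, 2% haematocrit. Serial dilutions added after a 24 h incubation, then a further 48 h incubation. Quinine as positive control. pLDH read-out with tetrazolium-phenazine ethosulphate, 40 min at 37 °C, A620. IC50 from log sigmoid dose-response curves, triplicate.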

[2] = tested on: HEK293; assay: Cytotoxicity against human HEK293 cells incubated for 48 hrs by MTT assay; assay type: cell-based; details: HEK293, 48 h
How it was run: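 HEK-293 monolayers grown in DMEM with 10% FBS and penicillin/streptomycin at 37 °C, 5% CO₂. Cells at 10 000/well exposed 48 h to serial dilutions with final DMSO under 1%. Camptothecin as positive control. MTT (5 mg/ml in PBS pH 7.3) added for 2 h, formazan dissolved in DMSO, read at A540 with 690 nm reference. IC50 from % viability, triplicate.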

[3] = Selectivity index, ratio of IC50 for human HEK293 cells to IC50 for Plasmodium falciparum NF54; assay type: toxicity; details: read-out: Ratio IC50
[4] = Binding affinity to recombinant Plasmodium falciparum HSP70-1 expressed in Escherichia coli assessed as steady state affinity by SPR analysis
How it was run: (§1)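 MP-SPR at 25 °C in PBS-Tween 20 with 20 mM EDTA, pH 7.4. Analyte at 0, 1.25, 2.5, 5 and 10 nM, injected three times. Association 3 min, dissociation 10 min. Double-referenced, global 1:1 Langmuir fit.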

[5] = Binding affinity to recombinant Plasmodium falciparum HSP70-1 expressed in Escherichia coli assessed as dissociation rate constant by SPR analysis; how it was run: as §1
[6] = Binding affinity to recombinant Plasmodium falciparum HSP70-z expressed in Escherichia coli assessed as steady state affinity by SPR analysis; how it was run: as §1
[7] = Binding affinity to recombinant Plasmodium falciparum HSP70-z expressed in Escherichia coli assessed as dissociation rate constant by SPR analysis; how it was run: as §1

`Clc1ccc2c(N3CCN(c4nc(-c5ccccc5)cc(-c5ccccc5)n4)CC3)ccnc2c1` gave an IC50 [1] of 7500 nM.

For `C=C[C@H]1CN2CC[C@H]1C[C@H]2[C@H](O)c1ccnc2ccc(OC)cc12` [QUININE], the IC50 [1] was 108 nM, the IC50 [2] was 134000 nM and the selectivity ratio [3] was 1240.

Compound `Cc1ccc(-c2cc(-c3ccc(Cl)cc3)nc(N3CCN(c4ccnc5cc(Cl)ccc45)CC3)n2)cc1` has an IC50 [1] of 13100 nM.

Compound `Oc1ccc(-c2cc(-c3ccc(O)c(O)c3)nc(N3CCN(c4ccnc5cc(Cl)ccc45)CC3)n2)cc1` has an IC50 [1] of 2660 nM.

Compound `COc1ccc(-c2cc(-c3ccc(C)cc3)nc(N3CCN(c4ccnc5cc(Cl)ccc45)CC3)n2)cc1` has an IC50 [1] of 2630 nM.

Compound `CC[C@@]1(O)C(=O)OCc2c1cc1n(c2=O)Cc2cc3ccccc3nc2-1` [CAMPTOTHECIN] has a selectivity ratio [3] of 0.01.

With `Cc1ccc(-c2cc(-c3ccc(Cl)cc3)nc(NCCCCNc3ccnc4cc(Cl)ccc34)n2)cc1` the IC50 [1] was 9490 nM.

In the case of `COc1ccc(/C=C/C(=O)c2ccc(O)cc2)c(O)c1`, the IC50 [1] is reported as 590 nM.

Work on `COc1ccc(-c2cc(-c3ccc(OC)c(OC)c3)nc(NCCCCNc3ccnc4cc(Cl)ccc34)n2)cc1` yielded an IC50 [1] of 2610 nM.

For `COc1ccc(C(=O)/C=C/c2ccc(OC)c(OC)c2)c(O)c1`, the IC50 [1] was 3180 nM.

In the case of `COc1ccc(-c2cc(-c3ccc(OC)cc3)nc(N3CCN(c4ccnc5cc(Cl)ccc45)CC3)n2)cc1`, the Kd [4] is reported as 2.19 nM, the “Dissociation rate constant (koff)” value [5] is reported as 1.32 10^-2/s and the IC50 [1] is reported as 7690 nM. The Kd [6] was 13700 nM and the “Dissociation rate constant (koff)” value [7] was 8.24 10^-2/s.

`COc1ccc(-c2cc(-c3ccc(OC)c(OC)c3)nc(N3CCN(c4ccnc5cc(Cl)ccc45)CC3)n2)cc1` gave an IC50 [1] of 17800 nM.

`CCN(CC)CCCC(C)Nc1ccnc2cc(Cl)ccc12` (centres undefined) [CHLOROQUINE] showed an IC50 [2] of 101000 nM.

For `COc1ccc(-c2cc(-c3ccc(OC)cc3)nc(NCCCCNc3ccnc4cc(Cl)ccc34)n2)cc1`, the IC50 [1] was 83000 nM.

For `COc1ccc(-c2cc(-c3ccc(OC)c(OC)c3)nc(N3CCN(c4ccnc5cc(Cl)ccc45)CC3)n2)cc1OC`, the Kd [4] was 26.1 nM, the “Dissociation rate constant (koff)” value [5] was 7 10^-2/s and the IC50 [1] was 6170 nM. The Kd [6] was 2050 nM and the “Dissociation rate constant (koff)” value [7] was 7.48 10^-2/s.

For `Oc1ccc(-c2cc(-c3ccc(O)cc3)nc(NCCCCNc3ccnc4cc(Cl)ccc34)n2)cc1`, the Kd [4] was 11.4 nM, the “Dissociation rate constant (koff)” value [5] was 8.81 10^-2/s and the IC50 [1] was 320 nM. For the same compound, the Kd [6] was 4.43 nM, the IC50 [2] was 3160 nM and the “Dissociation rate constant (koff)” value [7] was 1.2 10^-1/s. The selectivity ratio [3] was 9.79.

`COc1ccc(-c2cc(-c3ccc(C)cc3)nc(NCCNc3ccnc4cc(Cl)ccc34)n2)cc1` showed an IC50 [1] of 4300 nM.

With `COc1ccc(-c2cc(-c3ccc(C)cc3)nc(NCCCNc3ccnc4cc(Cl)ccc34)n2)cc1` the IC50 [1] was 2710 nM.

For `Oc1ccc(-c2cc(-c3ccc(O)c(O)c3)nc(NCCCCNc3ccnc4cc(Cl)ccc34)n2)cc1`, the Kd [4] was 281 nM, the “Dissociation rate constant (koff)” value [5] was 7.84 10^-2/s and the IC50 [1] was 1620 nM. For the same compound, the Kd [6] was 4750 nM and the “Dissociation rate constant (koff)” value [7] was 9.06 10^-2/s.
